Data on 14 molecules can be found in ChEMBL document CHEMBL4043094, “Azobenzene-containing photoswitchable proteasome inhibitors with selective activity and cellular toxicity” (Bioorg Med Chem, 2017).

pIC50: −log10 of the molar value. A value given as a limit tells only on which side of the number the result lay.

The nature of data set [1]: Inhibition of chymotrypsin-like activity of 20S proteasome in rabbit 20S proteasome pre-incubated for 10 mins before Suc-Leu-Leu-Val-Tyr-AMC substrate addition and measured after 2 hrs by fluorescence assay. Further details: species or system Oryctolagus cuniculus. The method, boiled down:
(§1)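 IC50 (nM) was determined for each compound twice: in its non-irradiated form and again after light irradiation.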

Data set [2] in a line: Inhibition of caspase-like activity of 20S proteasome in rabbit 20S proteasome pre-incubated for 10 mins before Suc-Leu-Leu-Val-Tyr-AMC substrate addition and measured after 2 hrs by fluorescence assay. Further details: species or system Oryctolagus cuniculus. The gist of the method: as §1
For the next data set, the system named is MCF-10A. Nature of the data set: Cytotoxicity against human MCF10A cells at 5000 nM incubated for 48 hrs by 7AAD dye based flow cytometry. Type of data set: cell-based. The settings on record: 5 µM.
A further data set relates to HCT-116. The data set is described as follows: Cytotoxicity against human HCT116 cells incubated for 48 hrs by 7AAD dye based flow cytometry. The data set is classed as functional. Conditions: HCT-116, 48 h, read-out: LD50 (the source's name). The gist of the method:
(§2)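 Apoptosis dose-response over 48 h treatment. Each inhibitor was tested in two forms: the thermally adapted trans state and the cis photostationary state.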

The test system of the next data set is MDA-MB-468. The data set is described as follows: Cytotoxicity against human MDA-MB-468 cells incubated for 48 hrs by 7AAD dye based flow cytometry. Type of data set: functional. The settings on record: MDA-MB-468, 48 h, read-out: LD50 (the source's name). The method, boiled down:
as §2

The nature of data set [3]: Cytotoxicity against human MCF10A cells incubated for 48 hrs by 7AAD dye based flow cytometry. Type of data set: cell-based, MCF-10A. The settings on record: read-out: LD50.
The nature of data set [4]: Stability in DMSO. The data set is classed as physicochemical.

For the molecule `CC(C)C[C@H](NC(=O)[C@@H](NC(=O)c1cccc(/N=N/c2ccccc2)c1)[C@@H](C)O)B1OC2C[C@@H]3C[C@@H](C3(C)C)[C@]2(C)O1` (stereo not given in full), the results for the pIC50 in data set [1] and in data set [2] were 7.77 and 6.06, respectively.

As to `CC(C)C[C@H](NC(=O)[C@H](Cc1ccccc1)NC(=O)c1cnccn1)B(O)O` [BORTEZOMIB], the pIC50 was 8.30 in data set [1] and 7.12 in data set [2].

For the molecule `Cc1cc(C)cc(/N=N\c2cccc(C(=O)N[C@H](C(=O)N[C@@H](CC(C)C)B3OC4C[C@@H]5C[C@@H](C5(C)C)[C@]4(C)O3)[C@@H](C)O)c2)c1` (stereo not given in full), the figures for the pIC50 in data set [1] and in data set [2] were 6.60 and 5.79, respectively.

Turning to `CC(C)C[C@H](NC(=O)[C@H](Cc1ccc(/N=N/c2ccc(-c3ccccc3)cc2)cc1)NC(=O)OC(C)(C)C)B1OC2C[C@@H]3C[C@@H](C3(C)C)[C@]2(C)O1` (stereo not given in full), the pIC50 was 7.96 in data set [1] and 6.34 in data set [2]. Further, in the data set with MCF-10A, the Activity result is reported as “Non-Toxic”. Moreover, the CC50 in the data set on HCT-116 stood at 1030 nM; in the data set on MDA-MB-468 it was 246 nM.

For the molecule `Cc1cc(C)cc(/N=N/c2cccc(C(=O)N[C@H](C(=O)N[C@@H](CC(C)C)B3OC4C[C@@H]5C[C@@H](C5(C)C)[C@]4(C)O3)[C@@H](C)O)c2)c1` (stereo not given in full), the pIC50 in data set [1] is 7.26; in data set [2], 5.79.

With `CC(C)C[C@H](NC(=O)[C@H](Cc1ccc(/N=N/c2ccccc2)cc1)NC(=O)OC(C)(C)C)B1OC2C[C@@H]3C[C@@H](C3(C)C)[C@]2(C)O1` (stereo not given in full), the pIC50 is 8.00 in data set [1] and 6.97 in data set [2].

Turning to `CC(C)C[C@H](NC(=O)[C@@H](NC(=O)c1cccc(/N=N/c2ccc(-c3ccccc3)cc2)c1)[C@@H](C)O)B1OC2C[C@@H]3C[C@@H](C3(C)C)[C@]2(C)O1` (stereo not given in full), the pIC50 was 7.66 in data set [1] and 6.30 in data set [2].

For the molecule `CC(C)C[C@H](NC(=O)[C@H](Cc1ccc(/N=N\c2ccccc2)cc1)NC(=O)OC(C)(C)C)B1OC2C[C@@H]3C[C@@H](C3(C)C)[C@]2(C)O1` (stereo not given in full), the results for the pIC50 in data set [1] and in data set [2] were 7.92 and 6.96, respectively.

Turning to `Cc1cc(C)cc(/N=N\c2ccc(C[C@H](NC(=O)OC(C)(C)C)C(=O)N[C@@H](CC(C)C)B3OC4C[C@@H]5C[C@@H](C5(C)C)[C@]4(C)O3)cc2)c1` (stereo not given in full), the figures for the pIC50 in data set [1] and in data set [2] were 7.39 and 6.67, respectively.

For `CC(C)C[C@H](NC(=O)[C@@H](NC(=O)c1cccc(-c2ccccc2)n1)[C@@H](C)O)B(O)O` [DELANZOMIB], the figures for the pIC50 in data set [1] and in data set [2] were 8.00 and 7.23, respectively.

For `CC(C)C[C@H](NC(=O)[C@@H](NC(=O)c1cccc(/N=N\c2ccccc2)c1)[C@@H](C)O)B1OC2C[C@@H]3C[C@@H](C3(C)C)[C@]2(C)O1` (stereo not given in full), the pIC50 in data set [1] was 7.08; in data set [2] it was 6.12.

Consider `CC(C)C[C@H](NC(=O)[C@H](Cc1ccc(/N=N\c2ccc(-c3ccccc3)cc2)cc1)NC(=O)OC(C)(C)C)B1OC2C[C@@H]3C[C@@H](C3(C)C)[C@]2(C)O1` (stereo not given in full), for which the pIC50 in data set [1] is 7.27; in data set [2], 6.52. Also, the CC50 at 48 h in data set [3] was determined as 683 nM. In data set [4], this molecule yielded a Stability above 48 h. Also, the CC50 in the data set on HCT-116 worked out at 212 nM; with MDA-MB-468, 144 nM.

Take `CC(C)C[C@H](NC(=O)[C@@H](NC(=O)c1cccc(/N=N\c2ccc(-c3ccccc3)cc2)c1)[C@@H](C)O)B1OC2C[C@@H]3C[C@@H](C3(C)C)[C@]2(C)O1` (stereo not given in full): the pIC50 was 7.54 in data set [1] and 6.14 in data set [2].

As to `Cc1cc(C)cc(/N=N/c2ccc(C[C@H](NC(=O)OC(C)(C)C)C(=O)N[C@@H](CC(C)C)B3OC4C[C@@H]5C[C@@H](C5(C)C)[C@]4(C)O3)cc2)c1` (stereo not given in full), the values for the negative logarithm of the IC50 (pIC50) in data set [1] and in data set [2] were 7.28 and 6.68, respectively.
